Results from ChEMBL document CHEMBL1821567, “Synthesis and glycosidase inhibitory profiles of functionalised morpholines and oxazepanes” (Bioorg Med Chem, 2011).
Activity calls are given as the source filed them. No cut-off for these calls is given here.

Key:
[1] = target: T1, Beta-galactosidase/Glucosylceramidase (Bos taurus, UniProt Q58D55+Q2KHZ8); assay: Inhibition of bovine liver beta-glucosidase/beta-galatosidase
T1 sequence (Q58D55 whole entry): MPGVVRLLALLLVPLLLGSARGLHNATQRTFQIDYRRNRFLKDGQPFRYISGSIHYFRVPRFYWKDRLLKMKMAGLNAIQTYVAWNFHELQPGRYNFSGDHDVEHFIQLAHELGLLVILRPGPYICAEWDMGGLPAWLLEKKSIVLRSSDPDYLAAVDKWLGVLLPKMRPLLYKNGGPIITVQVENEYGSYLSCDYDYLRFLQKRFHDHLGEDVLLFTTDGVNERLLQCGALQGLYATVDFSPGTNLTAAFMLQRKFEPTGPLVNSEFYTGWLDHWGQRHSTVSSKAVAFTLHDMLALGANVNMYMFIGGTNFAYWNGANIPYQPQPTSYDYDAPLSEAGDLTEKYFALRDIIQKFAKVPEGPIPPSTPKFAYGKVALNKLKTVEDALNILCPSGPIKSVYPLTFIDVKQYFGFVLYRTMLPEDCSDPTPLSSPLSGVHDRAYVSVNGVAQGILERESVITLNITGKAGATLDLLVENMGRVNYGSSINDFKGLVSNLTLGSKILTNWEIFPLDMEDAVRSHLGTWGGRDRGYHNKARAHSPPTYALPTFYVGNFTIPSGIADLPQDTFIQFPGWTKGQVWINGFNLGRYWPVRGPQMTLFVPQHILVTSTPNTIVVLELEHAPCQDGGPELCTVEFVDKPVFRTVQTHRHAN
T1 sequence (Q2KHZ8 whole entry): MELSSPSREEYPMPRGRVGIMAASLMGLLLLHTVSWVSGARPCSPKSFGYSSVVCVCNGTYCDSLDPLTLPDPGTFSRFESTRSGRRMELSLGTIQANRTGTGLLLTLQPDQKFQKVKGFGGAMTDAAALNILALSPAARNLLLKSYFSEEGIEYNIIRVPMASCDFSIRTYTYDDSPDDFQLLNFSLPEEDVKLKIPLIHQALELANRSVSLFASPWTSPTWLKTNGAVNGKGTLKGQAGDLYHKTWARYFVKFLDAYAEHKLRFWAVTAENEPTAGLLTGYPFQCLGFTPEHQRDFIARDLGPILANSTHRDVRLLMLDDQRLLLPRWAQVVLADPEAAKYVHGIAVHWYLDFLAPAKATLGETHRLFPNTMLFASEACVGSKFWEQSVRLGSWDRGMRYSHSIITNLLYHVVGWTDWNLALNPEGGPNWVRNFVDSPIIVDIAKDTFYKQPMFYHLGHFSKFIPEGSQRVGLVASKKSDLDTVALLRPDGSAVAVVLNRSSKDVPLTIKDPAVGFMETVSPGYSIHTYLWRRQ

[2] = target: Alpha-galactosidase (Coffea arabica) (UniProt Q42656); assay: Inhibition of green coffee beans alpha-D-galactosidase at 1 mg/ml after 10 to 20 mins
Sequence of Alpha-galactosidase (Coffea arabica) (Q42656 16-378 limits assumed): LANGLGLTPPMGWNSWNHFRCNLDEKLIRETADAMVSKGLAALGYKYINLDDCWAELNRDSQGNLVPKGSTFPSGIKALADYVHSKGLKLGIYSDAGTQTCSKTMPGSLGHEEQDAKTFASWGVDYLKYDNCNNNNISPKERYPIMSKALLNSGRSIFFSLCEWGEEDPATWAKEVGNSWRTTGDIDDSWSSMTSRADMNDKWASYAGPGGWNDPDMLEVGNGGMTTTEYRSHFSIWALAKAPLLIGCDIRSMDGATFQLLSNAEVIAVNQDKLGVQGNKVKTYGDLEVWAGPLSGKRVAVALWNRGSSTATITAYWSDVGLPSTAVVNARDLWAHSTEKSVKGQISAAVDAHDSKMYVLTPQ
Outline: (§1)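 Enzyme was pre-incubated with test solution at 1 mg/ml, or dH2O for controls, for 10–20 min at 27 °C. Substrate was added and incubation continued for the same time at 27 °C. The reaction was stopped with glycine solution and read at 405 nm. Each sample and control ran in three wells at the enzyme's optimal pH. Values are % inhibition.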

[3] = species on record: Bos taurus; assay: Inhibition of bovine kidney N-acetyl-beta-D-glucosaminidase at 1 mg/ml after 10 to 20 mins; outline: as §1
[4] = test system: Oryza sativa; assay: Inhibition of rice alpha-D-glucosidase at 1 mg/ml after 10 to 20 mins; outline: as §1
[5] = test system: Penicillium decumbens; assay: Inhibition of Penicillium decumbens naringinase at 1 mg/ml after 10 to 20 mins; outline: as §1
[6] = test system: Geobacillus stearothermophilus; assay: Inhibition of Bacillus stearothermophilus alpha-D-glucosidase at 1 mg/ml after 10 to 20 mins; outline: as §1
[7] = test system: Cellulomonas fimi; assay: Inhibition of Cellulomonas fimi beta-D-mannosidase at 1 mg/ml after 10 to 20 mins; outline: as §1
[8] = target: T2, Beta-galactosidase (Bos taurus) (UniProt Q58D55); assay: Inhibition of bovine kidney beta-D-galactosidase at 1 mg/ml after 10 to 20 mins; outline: as §1
T2 sequence (whole entry): T1 sequence (Q58D55 whole entry)

[9] = test system: Canavalia ensiformis; assay: Inhibition of jack bean alpha-D-mannosidase at 1 mg/ml after 10 to 20 mins; outline: as §1
[10] = test system: Prunus; assay: Inhibition of almond beta-D-glucosidase at 1 mg/ml after 10 to 20 mins; outline: as §1
[11] = test system: Saccharomyces cerevisiae; assay: Inhibition of Saccharomyces cerevisiae alpha-D-glucosidase at 1 mg/ml after 10 to 20 mins; outline: as §1
[12] = target: T3, Beta-galactosidase (Bos taurus, UniProt Q58D55); assay: Inhibition of bovine kidney beta-D-galactosidase after 10 to 20 mins
T3 sequence (Q58D55 whole entry): T1 sequence (Q58D55 whole entry)
Outline: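 Bovine kidney β-D-galactosidase was pre-incubated with test solution, or dH2O for controls, for 10–20 min at 27 °C. Substrate was added for a further 10–20 min at 27 °C, then glycine solution, and absorbance at 405 nm. Wells were run in triplicate. Ki and inhibition mode came from Lineweaver–Burk double-reciprocal slopes.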

[13] = Inhibition of lysosomal alpha-glucosidase
[14] = Inhibition of lysosomal alpha-glucosidase
[15] = Inhibition of lysosomal beta-glucosidase; conditions: concentration not given here
Outline: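 Enzyme and test solution (or water for controls) were pre-incubated at 27 °C for 10–20 min. Substrate was then added and incubated at 27 °C for 10–20 min. The reaction was stopped with glycine solution and absorbance read at 405 nm. Wells were in triplicate with triplicate controls. Results are % inhibition at 1 mg/ml at optimal pH.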

[16] = target: T4, Lysosomal acid glucosylceramidase (Homo sapiens, UniProt P04062); assay: Uncompetitive inhibition of human beta-glucosidase by Michaelis-Menten kinetics analysis
T4 sequence (P04062 whole entry): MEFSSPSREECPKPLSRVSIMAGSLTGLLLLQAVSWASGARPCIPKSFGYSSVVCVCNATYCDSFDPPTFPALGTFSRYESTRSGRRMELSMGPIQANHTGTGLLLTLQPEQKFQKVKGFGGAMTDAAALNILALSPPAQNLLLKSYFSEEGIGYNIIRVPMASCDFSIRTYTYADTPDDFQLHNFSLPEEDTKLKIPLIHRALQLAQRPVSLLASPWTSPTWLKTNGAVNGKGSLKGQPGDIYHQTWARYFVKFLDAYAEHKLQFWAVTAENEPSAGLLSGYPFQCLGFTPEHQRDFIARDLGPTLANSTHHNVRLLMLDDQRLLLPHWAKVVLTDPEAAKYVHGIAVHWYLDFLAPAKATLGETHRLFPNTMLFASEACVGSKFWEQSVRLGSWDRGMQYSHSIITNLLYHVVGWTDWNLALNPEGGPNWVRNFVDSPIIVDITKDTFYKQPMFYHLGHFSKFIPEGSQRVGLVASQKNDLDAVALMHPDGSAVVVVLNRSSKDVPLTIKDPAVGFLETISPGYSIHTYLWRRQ

[17] = Inhibition of alpha-glucosidase

SMILES	inhibition [2]	inhibition [3]	inhibition [4]	inhibition [5]	inhibition [6]	inhibition [7]	inhibition [8]	inhibition [9]	inhibition [10]	inhibition [11]	other results
O[C@@H]1[C@@H](O)[C@H](O)[C@@]2(O)CO[C@H]1N2											Ki [1]: 45 µM
CCCCCCCCN1C[C@@H](CO)O[C@H](OC)C1	inactive	inactive	inactive	inactive	inactive	6%	51%	inactive	inactive	inactive	IC50 [12]: 55.1 µM
CCCN1C[C@@H](CO)O[C@H](OC)C1	inactive	inactive	inactive	9%	9%	inactive	54%	inactive	inactive	8%	IC50 [12]: 75.5 µM
O[C@@H]1[C@H](O)[C@H](O)[C@@]2(O)CO[C@H]1N2C(=S)Nc1ccccc1											Ki [1]: 750 µM
CO[C@@H]1CN(C[C@H]2O[C@H](OC)[C@H](O)[C@@H](O)[C@@H]2O)C[C@@H](CO)O1	31%	11%	inactive	11%	66%	33%	50%	inactive	28%	77%	
CO[C@@H]1CN(C)C[C@@H](CO)O1	inactive	inactive	inactive	inactive	inactive	inactive	48%	inactive	inactive	24%	IC50 [12]: 88.6 µM; Ki [12]: 126 µM
O[C@H]1[C@H](O)[C@@H](O)CN2CC[C@H](O)[C@H]12 [CASTANOSPERMINE]											Ki [13]: 0.1 µM; Ki [14]: 0.1 µM; inhibition ([14]; concentration not given here): 100%; inhibition [15]: 96%
COC(=O)C(Cc1ccc(O)cc1)N1C[C@@H](CO)O[C@H](OC)[C@H](O)C1 (some centres undefined)	inactive	inactive	inactive	inactive	inactive	inactive	inactive	inactive	inactive	inactive	
O=C(Nc1ccccc1)N1[C@@H]2OC[C@]1(O)[C@@H](O)[C@H](O)[C@H]2O											Ki [1]: 30 µM
O=C(Nc1ccccc1)N1[C@@H]2OC[C@]1(O)[C@@H](O)[C@@H](O)[C@H]2O											Ki [1]: 68 µM
COC(=O)CN1C[C@@H](CO)O[C@H](OC)C1	inactive	inactive	inactive	inactive	inactive	inactive	36%	inactive	inactive	inactive	
OCCN1CCOCC1											Ki [16]: 620 µM
OCCC(O)CN1CCOCC1 (centres undefined)											Ki [16]: 640 µM
CO[C@H]1O[C@H](CN2C[C@@H](CO)O[C@H](OC)[C@H](O)C2)[C@@H](OCc2ccccc2)[C@H](OCc2ccccc2)[C@H]1OCc1ccccc1	inactive	inactive	inactive	inactive	inactive	inactive	inactive	inactive	inactive	inactive	
CO[C@H]1O[C@H](CO)CNC[C@H]1O	6%	9%	inactive	inactive	8%	inactive	16%	inactive	inactive	inactive	
OC[C@H]1CNC[C@@H](O)[C@@H]1O											INH [17]: 86 µM
CCCN1C[C@@H](CO)O[C@H](OC)[C@H](O)C1	inactive	25%	inactive	inactive	inactive	inactive	32%	inactive	inactive	10%	
CCCCN1C[C@@H](CO)O[C@H](OC)C1	inactive	8%	inactive	7%	inactive	inactive	45%	inactive	inactive	inactive	IC50 [12]: 70.3 µM
O[C@@H]1[C@@H](O)[C@H](O)[C@@]2(O)CO[C@H]1N2C(=S)Nc1ccccc1											Ki [1]: 2.5 µM
CO[C@@H]1CN(O)C[C@@H](CO)O1	inactive	72%	29%	inactive	inactive	inactive	82%	inactive	inactive	58%	IC50 [12]: 30.6 µM; Ki [12]: 20.2 µM
